Here are results for 2 compounds from PMC5497803 (Cancer Science, 2017).

Broadly, the IC50 is the concentration that gives 50% inhibition.

For data set [1], the system named is MV4;11 cells. Description: Cell proliferation MTT assay. It counts as cell-based. The following applies: Homo sapiens, MV4-11, 72 h, read-out: IC50 value, MV4;11. A digest of the protocol:
(§1)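 Cells kept in RPMI-1640 with 10% FBS at 37°C, 5% CO2. In 96-well plates, cells exposed in triplicate to a range of test compound concentrations for 72 h at 37°C. Viability read by MTT conversion to coloured product. IC50 by curve fitting; mean ± SEM of three independent experiments.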
Background: Tetrazolium assays rely on reduction of a dye to a coloured formazan, in cell work by metabolically active cells.

Data set [2] deals with MV4;11 cells. Description: Cell cycle analysis by flow cytometry. In kind it is cell-based, human. The following applies: MV4;11, 24 h, 1 μM; control 63.3%. A general note: A flow cytometer gives signals particle by particle.
A further data set deals with MV4;11 xenografts. As to the kind of experiment: MV4. It counts as in vivo, nude mice.
For data set [3], the target named is T1, p110δ (Homo sapiens, UniProt O00329). As to the kind of experiment: PI3K isoform-specific cell-based assay, anti‐IgM–stimulated Raji cells. The following applies: anti‐IgM 1 μg/mL 10 min, then 3 h drug.
T1 sequence (O00329 whole entry, species assumed, canonical isoform): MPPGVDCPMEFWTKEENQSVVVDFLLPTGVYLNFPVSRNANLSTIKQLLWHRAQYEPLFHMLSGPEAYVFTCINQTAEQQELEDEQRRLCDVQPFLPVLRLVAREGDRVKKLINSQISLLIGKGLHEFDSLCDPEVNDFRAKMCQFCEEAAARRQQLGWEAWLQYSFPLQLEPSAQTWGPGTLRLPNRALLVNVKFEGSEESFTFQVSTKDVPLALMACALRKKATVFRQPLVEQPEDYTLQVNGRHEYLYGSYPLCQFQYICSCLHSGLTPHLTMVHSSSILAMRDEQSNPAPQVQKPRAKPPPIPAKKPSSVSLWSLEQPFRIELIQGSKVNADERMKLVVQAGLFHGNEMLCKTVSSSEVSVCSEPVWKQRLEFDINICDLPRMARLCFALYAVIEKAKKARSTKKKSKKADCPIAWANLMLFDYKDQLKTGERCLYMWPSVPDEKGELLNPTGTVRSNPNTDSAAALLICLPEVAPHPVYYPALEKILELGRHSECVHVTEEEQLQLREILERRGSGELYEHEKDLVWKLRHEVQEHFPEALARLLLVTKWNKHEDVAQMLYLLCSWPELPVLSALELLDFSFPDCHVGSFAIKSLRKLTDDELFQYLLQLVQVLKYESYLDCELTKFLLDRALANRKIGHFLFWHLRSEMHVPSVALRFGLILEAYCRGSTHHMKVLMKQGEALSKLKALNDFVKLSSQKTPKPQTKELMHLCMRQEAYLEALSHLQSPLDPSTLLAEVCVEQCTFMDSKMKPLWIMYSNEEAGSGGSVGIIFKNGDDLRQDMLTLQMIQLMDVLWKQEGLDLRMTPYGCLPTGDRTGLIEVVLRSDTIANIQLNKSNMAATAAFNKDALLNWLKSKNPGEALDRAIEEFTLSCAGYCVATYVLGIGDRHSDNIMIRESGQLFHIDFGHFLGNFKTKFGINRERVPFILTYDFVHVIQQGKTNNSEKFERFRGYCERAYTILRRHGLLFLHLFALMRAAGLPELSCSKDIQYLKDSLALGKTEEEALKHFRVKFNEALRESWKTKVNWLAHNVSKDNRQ
T1 sequence (P27986 whole entry partner, species assumed, canonical isoform): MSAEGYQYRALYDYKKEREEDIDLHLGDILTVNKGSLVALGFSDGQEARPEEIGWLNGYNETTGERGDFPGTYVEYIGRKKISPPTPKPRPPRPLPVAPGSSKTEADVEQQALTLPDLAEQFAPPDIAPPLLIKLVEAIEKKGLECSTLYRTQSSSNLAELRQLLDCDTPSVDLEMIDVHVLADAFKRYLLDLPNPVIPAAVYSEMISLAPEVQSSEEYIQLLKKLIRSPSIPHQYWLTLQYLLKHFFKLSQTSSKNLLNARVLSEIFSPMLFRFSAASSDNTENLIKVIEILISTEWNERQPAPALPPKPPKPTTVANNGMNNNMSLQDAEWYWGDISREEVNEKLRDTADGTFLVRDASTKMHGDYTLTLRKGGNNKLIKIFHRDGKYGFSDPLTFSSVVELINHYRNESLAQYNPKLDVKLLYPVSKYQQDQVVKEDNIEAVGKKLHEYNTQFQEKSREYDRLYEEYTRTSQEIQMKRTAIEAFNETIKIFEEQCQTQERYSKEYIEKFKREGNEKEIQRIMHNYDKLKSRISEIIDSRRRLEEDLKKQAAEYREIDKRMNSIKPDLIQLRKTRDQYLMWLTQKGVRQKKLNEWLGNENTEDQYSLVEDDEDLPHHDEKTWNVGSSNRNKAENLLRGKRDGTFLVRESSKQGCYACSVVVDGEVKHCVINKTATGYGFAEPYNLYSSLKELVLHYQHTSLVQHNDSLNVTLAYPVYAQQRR
The subject of data set [4] is MV4;11 cells. As to the kind of experiment: Apoptosis, Annexin V staining and cleaved caspases/PARP. The following applies: MV4;11 (and RS4;11), 48 h. It counts as cell-based, human. In a few lines: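 MV4;11 and RS4;11 cells exposed to test compound at several concentrations for 48 h. Whole-cell lysates were resolved by SDS-PAGE, blotted onto PVDF and probed for PARP and caspase-3, -8 and -9 cleavage, with ECL detection.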

The test system of data set [5] is phosphorylation of AKT and ERK in AML cells. Description: Constitutive PI3K/AKT and ERK signaling in AML cells. In kind it is cell-based, human. The following applies: Kasumi‐1 and EOL‐1 cells, 1 μM, 3 h. A digest of the protocol:
(§2)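 Cells in RPMI-1640/10% FBS treated with 1 μM test compound for 3 h, with no added stimulus. Whole-cell lysates separated by SDS-PAGE and transferred to PVDF. Probed for phospho-AKT (S473, T308), phospho-ERK1/2, phospho-S6 and phospho-P70S6K; ECL detection.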

Data set [6] addresses T1, p110δ. As to the kind of experiment: PI3K ELISA kinase assay, recombinant class I PI3K. It counts as biochemical. For orientation: An ELISA detects its analyte on a solid surface through an enzyme-linked reagent.
For data set [7], the system named is panel of other protein kinases. Description: SelectScreen kinase profiling, whole panel. It counts as biochemical. The following applies: 1000 nM.
Data set [8] relates to p110δ‐negative MM.1R cell line. Description: Cell proliferation MTT assay. It counts as cell-based. The following applies: 72 h. In a few lines: as §1
Data set [9] concerns peripheral blood mononuclear cells. As to the kind of experiment: Cytotoxicity against peripheral blood mononuclear cells. The following applies: 10 μM; data not shown. In kind it is cell-based.
For another data set, the system named is RS4;11 xenografts. Description: RS4. It counts as in vivo, nude mice. In a few lines: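 Female Balb/cA nude mice, 5–6 weeks old, inoculated subcutaneously with 5–9 × 10^6 MV4;11 or RS4;11 cells and randomised at 100–300 mm3. Dosed orally with 30 or 60 mg/kg daily for 21 days, or vehicle (vehicle n = 12, treated n = 6). Tumour volume taken as (length × width²)/2; body weight and toxicity signs recorded. Tumours collected 3 h after last dose for western blot.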

Data set [10] has as its target T2, p110α (Homo sapiens, UniProt P42336). As to the kind of experiment: PI3K isoform-specific cell-based assay, SK‐BR‐3 cells. The following applies: 3 h. A digest of the protocol:
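SK-BR-3 cells exposed to test compound for 3 h. Cell lysates western blotted with phospho-specific antibodies for AKT phosphorylation.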

Data set [11] addresses T3, p110β (Homo sapiens, UniProt P42338). As to the kind of experiment: PI3K isoform-specific cell-based assay, LPA-stimulated PC‐3 cells. The following applies: LPA 10 μM, 3 h drug; compared with Raji cells. In a few lines:
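PC-3 cells stimulated with LPA (10 μM) for 10 min, then exposed to test compound for a further 3 h. Cell lysates western blotted for AKT phosphorylation.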

The target of the next data set is p110γ (Mus musculus, UniProt Q9JHG7). As to the kind of experiment: PI3K isoform-specific cell-based assay, C5a-stimulated RAW264.7 cells. The following applies: C5a 50 ng/mL, 3 h drug; compared with Raji cells.
p110γ, sequence (Q9JHG7 whole entry, canonical isoform): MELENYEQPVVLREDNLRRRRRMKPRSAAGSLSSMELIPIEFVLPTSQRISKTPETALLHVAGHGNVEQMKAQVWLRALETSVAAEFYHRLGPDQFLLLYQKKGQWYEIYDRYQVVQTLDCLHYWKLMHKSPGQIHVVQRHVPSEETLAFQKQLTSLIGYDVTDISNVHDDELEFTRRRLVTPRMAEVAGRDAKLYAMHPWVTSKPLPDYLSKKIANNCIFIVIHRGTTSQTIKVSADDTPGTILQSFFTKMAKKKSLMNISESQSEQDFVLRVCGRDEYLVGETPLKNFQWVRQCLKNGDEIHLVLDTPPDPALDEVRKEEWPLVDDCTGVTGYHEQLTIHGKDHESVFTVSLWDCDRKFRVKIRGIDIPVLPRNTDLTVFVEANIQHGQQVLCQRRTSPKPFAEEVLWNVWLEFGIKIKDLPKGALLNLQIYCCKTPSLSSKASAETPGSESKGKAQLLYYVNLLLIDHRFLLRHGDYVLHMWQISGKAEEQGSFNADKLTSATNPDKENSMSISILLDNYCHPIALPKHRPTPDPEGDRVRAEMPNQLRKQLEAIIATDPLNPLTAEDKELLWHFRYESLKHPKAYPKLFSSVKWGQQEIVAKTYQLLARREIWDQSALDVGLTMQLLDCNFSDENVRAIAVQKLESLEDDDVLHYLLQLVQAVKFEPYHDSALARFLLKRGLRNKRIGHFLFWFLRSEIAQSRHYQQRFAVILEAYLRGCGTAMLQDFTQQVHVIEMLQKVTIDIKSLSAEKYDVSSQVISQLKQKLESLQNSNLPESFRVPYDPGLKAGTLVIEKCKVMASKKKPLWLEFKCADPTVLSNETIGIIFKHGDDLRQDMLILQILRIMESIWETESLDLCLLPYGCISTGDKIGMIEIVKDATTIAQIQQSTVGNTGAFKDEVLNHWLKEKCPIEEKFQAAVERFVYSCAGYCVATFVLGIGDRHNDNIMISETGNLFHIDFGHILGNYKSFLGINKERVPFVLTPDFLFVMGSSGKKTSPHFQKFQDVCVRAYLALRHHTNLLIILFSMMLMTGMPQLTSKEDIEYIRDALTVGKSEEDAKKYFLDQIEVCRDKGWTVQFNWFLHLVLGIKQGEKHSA
Data set [12] is described as follows: Pharmacokinetic study in MV4. It counts as in vivo. The following applies: single oral dose 60 mg/kg, MV4;11 tumor‐bearing mice. In a few lines: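 MV4;11 tumour-bearing nude mice given a single oral 60 mg/kg dose or vehicle. Plasma and tumours collected at times from 0.5 to 24 h. Drug levels in plasma and tissue measured by HPLC/tandem MS; tumour extracts western blotted for phospho-AKT and phospho-ERK.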

The subject of data set [13] is phosphorylation of AKT or ERK in MM.1R cells. Description: Constitutive PI3K/AKT and ERK signaling in MM.1R cells. In kind it is cell-based. The following applies: low expression of p110δ; 1 μM, 3 h. A digest of the protocol:
as §2

For data set [14] the following is noted: previous study ref 38; cited from earlier work.
For data set [15], the target named is T2, p110α. Description: biochemical.
For data set [16], the target named is T3, p110β. Description: biochemical.

T3 sequence (P42338 whole entry, species assumed, canonical isoform): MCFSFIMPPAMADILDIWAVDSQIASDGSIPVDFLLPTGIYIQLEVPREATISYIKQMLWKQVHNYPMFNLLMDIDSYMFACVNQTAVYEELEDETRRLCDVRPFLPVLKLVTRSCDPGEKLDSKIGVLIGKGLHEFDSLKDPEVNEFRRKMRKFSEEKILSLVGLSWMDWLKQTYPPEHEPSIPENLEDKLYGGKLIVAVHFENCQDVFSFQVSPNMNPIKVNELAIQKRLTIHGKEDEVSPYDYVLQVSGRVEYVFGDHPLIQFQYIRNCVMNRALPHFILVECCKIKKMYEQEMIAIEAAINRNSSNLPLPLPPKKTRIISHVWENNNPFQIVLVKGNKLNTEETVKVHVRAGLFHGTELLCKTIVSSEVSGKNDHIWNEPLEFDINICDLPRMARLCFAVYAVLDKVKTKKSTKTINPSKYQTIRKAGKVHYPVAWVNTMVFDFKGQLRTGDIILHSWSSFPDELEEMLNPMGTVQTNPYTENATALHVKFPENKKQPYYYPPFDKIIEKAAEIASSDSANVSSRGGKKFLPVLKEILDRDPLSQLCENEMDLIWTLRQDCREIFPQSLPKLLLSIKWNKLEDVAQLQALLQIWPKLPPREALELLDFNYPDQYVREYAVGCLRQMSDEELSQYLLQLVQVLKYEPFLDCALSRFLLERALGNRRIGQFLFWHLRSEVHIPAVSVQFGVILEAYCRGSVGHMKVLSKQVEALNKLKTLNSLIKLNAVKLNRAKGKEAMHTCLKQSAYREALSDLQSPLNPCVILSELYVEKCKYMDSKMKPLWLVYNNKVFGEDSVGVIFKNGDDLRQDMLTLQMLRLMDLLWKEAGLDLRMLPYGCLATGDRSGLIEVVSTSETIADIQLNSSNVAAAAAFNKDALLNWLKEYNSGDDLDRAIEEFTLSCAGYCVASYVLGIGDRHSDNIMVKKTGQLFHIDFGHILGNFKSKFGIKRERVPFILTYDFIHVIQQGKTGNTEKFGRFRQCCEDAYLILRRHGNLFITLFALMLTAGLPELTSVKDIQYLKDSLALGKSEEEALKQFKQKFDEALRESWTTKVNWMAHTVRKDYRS
T3 sequence (P27986 whole entry partner, species assumed, canonical isoform): as the sequence (P27986 whole entry partner, species assumed, canonical isoform) above
T2 sequence (P42336 whole entry, species assumed, canonical isoform): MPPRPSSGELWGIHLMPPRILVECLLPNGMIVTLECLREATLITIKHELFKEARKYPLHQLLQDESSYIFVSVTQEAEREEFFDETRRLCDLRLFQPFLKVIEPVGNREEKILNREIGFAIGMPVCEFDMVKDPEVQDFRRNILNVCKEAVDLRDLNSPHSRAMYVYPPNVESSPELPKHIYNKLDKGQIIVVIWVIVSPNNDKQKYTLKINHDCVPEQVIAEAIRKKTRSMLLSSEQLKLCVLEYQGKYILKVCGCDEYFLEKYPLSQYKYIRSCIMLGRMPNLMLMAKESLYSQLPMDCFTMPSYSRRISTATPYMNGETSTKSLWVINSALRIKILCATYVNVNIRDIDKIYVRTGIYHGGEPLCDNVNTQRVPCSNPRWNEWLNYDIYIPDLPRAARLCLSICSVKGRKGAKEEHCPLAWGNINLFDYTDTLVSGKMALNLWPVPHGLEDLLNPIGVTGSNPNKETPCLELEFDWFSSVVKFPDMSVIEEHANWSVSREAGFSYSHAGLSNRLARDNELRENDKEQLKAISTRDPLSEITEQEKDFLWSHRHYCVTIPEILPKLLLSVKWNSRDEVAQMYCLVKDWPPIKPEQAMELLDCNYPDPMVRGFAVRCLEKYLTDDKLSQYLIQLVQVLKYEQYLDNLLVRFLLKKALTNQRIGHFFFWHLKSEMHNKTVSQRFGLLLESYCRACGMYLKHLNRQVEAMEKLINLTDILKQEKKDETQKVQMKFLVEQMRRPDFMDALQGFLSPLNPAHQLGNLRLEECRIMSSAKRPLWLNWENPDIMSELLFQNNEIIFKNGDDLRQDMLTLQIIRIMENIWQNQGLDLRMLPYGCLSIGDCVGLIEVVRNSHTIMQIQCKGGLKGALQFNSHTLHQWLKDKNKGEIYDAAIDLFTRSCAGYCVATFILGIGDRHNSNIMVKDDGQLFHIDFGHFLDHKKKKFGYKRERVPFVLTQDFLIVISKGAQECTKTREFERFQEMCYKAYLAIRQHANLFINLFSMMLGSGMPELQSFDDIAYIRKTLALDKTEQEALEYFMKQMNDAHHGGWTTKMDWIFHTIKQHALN
T2 sequence (P27986 whole entry partner, species assumed, canonical isoform): as the sequence (P27986 whole entry partner, species assumed, canonical isoform) above

With `CC[C@H](Nc1ncnc2[nH]cnc12)c1nc2cccc(F)c2c(=O)n1-c1ccccc1` [CAL‐101, Idelalisib, reference compound], the IC50 with MV4;11 cells [1] came out at 2400 nM. Further, the G1 phase cells in the data set with MV4;11 cells [2] was found to be 70.7%. In addition, the Tumor growth inhibition came to 50% in the data set with MV4;11 xenografts (MV4;11 xenografts, 90 mg/kg oral daily) and 61% in the data set on MV4;11 xenografts (MV4;11 xenografts, 180 mg/kg oral daily). Also, the “Phosphorylation of AKT, S6 and ERK in anti‐IgM–stimulated Raji cells” value at p110δ [3] was “concentration‐dependent decrease”. Also, the Apoptosis induction entry in the data set on MV4;11 cells [4] is listed as “weaker induction of apoptosis”. In addition, in [5], the “Phosphorylation of AKT and ERK in p110δ‐positive AML cells” value is given as “preferentially inhibited phosphorylation of AKT relative to ERK”.
Regarding `c1cnc2ccc(Nc3nc(NC4CC4)c4nc[nH]c4n3)cc2c1` [Puquitinib], the IC50 on p110δ [6] was determined as 3.3 ± 0.6 nM; with MV4;11 cells [1] it was 100 nM; against p110α [15], 993 ± 320 nM; on p110β [16] it was 959 ± 367 nM. For the same compound, the “Inhibitory activity against a panel of other protein kinases” value in [7] is given as “little or no inhibitory activity”. Also, the “Cytotoxicity in p110δ‐negative MM.1R cell line” value in data set [8] is “minimal cytotoxicity”. The “Cytotoxicity against peripheral blood mononuclear cells” value in data set [9] is recorded as “no cytotoxicity”. The compound also gave a G1 phase cells in the data set on MV4;11 cells [2] of 83.0%. Besides, the “Levels of pAKT and pERK in tumor tissues” value in the data set with MV4;11 xenografts (MV4;11 and RS4;11 tumor models, 3 h after last dose) is recorded as “significantly decreased”. For the same compound, the “Tolerability (body weight loss, signs of toxicity)” value with MV4;11 xenografts (MV4;11 and RS4;11 xenograft studies, all groups) was “well tolerated”. Also, in the data set with MV4;11 xenografts (MV4;11 xenograft, single oral 60 mg/kg, 0.5 to 24 h), the “Phosphorylation of AKT and ERK in tumor tissue after a single dose” value is given as “inhibited in a time‐dependent manner”. Further, the Tumor growth inhibition is recorded as 72% in the data set with MV4;11 xenografts (MV4;11 xenografts, 30 mg/kg oral daily for 21 days, final treatment day); 103% in the data set with MV4;11 xenografts (MV4;11 xenografts, 60 mg/kg oral daily for 21 days, final treatment day); 50% in the data set on RS4;11 xenografts (30 mg/kg oral daily for 21 days); 69% in the data set on RS4;11 xenografts (60 mg/kg oral daily for 21 days). In the data set with MV4;11 xenografts (MV4;11 xenografts, 60 mg/kg oral daily), the Complete tumor regression result is reported as “three of six”. For the same compound, in the data set with MV4;11 xenografts (MV4;11 xenografts, 30 mg/kg puquitinib combined with 2 mg/kg daunorubicin, P < 0.01), the “Antitumor efficacy of combination versus single agents” value is reported as “significantly superior”. Moreover, in the data set with MV4;11 xenografts (MV4;11 xenografts, puquitinib with daunorubicin or cytarabine), the Tolerability of combination result is given as “generally well tolerated”. At p110δ [3], the “Phosphorylation of AKT, S6 and ERK in anti‐IgM–stimulated Raji cells” value is on record as “concentration‐dependent decrease”. Moreover, the “p110α/AKT phosphorylation in SK‐BR‐3 cells” value on p110α [10] is on record as “No obvious inhibitory activity”. In addition, the “LPA‐stimulated phosphorylation of AKT in PC‐3 cells” value on p110β [11] was “much weaker”. Besides, the “C5a‐stimulated phosphorylation of AKT in RAW 264.7 cells” value at p110γ is recorded as “much weaker”. The Apoptosis induction entry in the data set with MV4;11 cells [4] is recorded as “increased in a dose‐dependent manner”. Further, the “Appearance in plasma and tumor tissue” value in [12] is “appeared rapidly”. Further, the “Phosphorylation of AKT and ERK in p110δ‐positive AML cells” value in data set [5] is listed as “significantly inhibited”. In [13], the “Phosphorylation of AKT or ERK in MM.1R cells” value was “did not affect”. Further, the Hyperglycemia entry in data set [14] was “no puquitinib‐related hyperglycemia”.
